For data set [1], the system named is Escherichia coli. Nature of the data set: Antibacterial activity against Escherichia coli K-12 W3110 infected in mouse assessed as reduction of bacterial level in blood at 100 to 300 ug, ip administered 15 mins and 12 hrs postinfection relative to control. Format: functional, K-12 substr. W3110. The essentials:
(§1)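 E. coli K-12 W3110 was grown in LB broth for the inoculum and injected intraperitoneally into groups of 3–7 mice. Conjugates were given ip at 15 min and 12 h postinfection (10–300 μg per dose), with water or scrambled-sequence conjugate as controls. Blood drawn at 2, 6, 12, 24 and 48 h was diluted and plated on LB for CFU counts. Survival was followed by Kaplan-Meier, and log CFU was compared by ANOVA with Tukey-Kramer.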

Data set [2] concerns Escherichia coli. Nature of the data set: Antibacterial activity against Escherichia coli K-12 W3110 infected in mouse assessed as reduction of bacterial level in blood at 30 ug, ip administered 15 mins and 12 hrs postinfection measured after 2 hrs post dose relative to control. Format: functional. To be noted: K-12 substr. W3110. Summed up: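 Mice in groups of 3–7 were infected intraperitoneally with E. coli W3110 from an LB culture. They were dosed ip with 10–300 μg per dose at 15 min and 12 h postinfection. Controls were water or scrambled-sequence PPMO. Blood was taken at 2, 6, 12, 24 and 48 h, diluted and plated on LB for CFU/ml. Log CFU was compared by one-way ANOVA with Tukey-Kramer; mean ± SD.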

Data set [3] has as its system Escherichia coli. The data set is described as follows: Antibacterial activity against Escherichia coli K-12 W3110 infected in mouse assessed as increase of mouse survival at 30 ug, ip administered 15 mins and 12 hrs postinfection. It is filed as functional, organism-based. Conditions: K-12 substr. W3110. Summed up:
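Mice in groups of 3–7 were infected intraperitoneally with E. coli W3110 from an LB culture. They were treated ip at 15 min and 12 h postinfection with 10, 30, 100 or 300 μg per dose; 300 μg is noted as ~15 mg/kg. Controls were water or scrambled-sequence PPMO. Survival was followed to 48 h and analysed by the Kaplan-Meier method.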

Data set [4] in a line: Toxicity in Escherichia coli K-12 W3110 infected ip dosed mouse. It is filed as organism-based. To be noted: in vivo. Summed up:
as §1

In data set [5] the test system is Rattus norvegicus. The data set is described as follows: Toxicity in rat at 150 mg/kg, ip. To be noted: in vivo.

Calls of active or inactive are those of the source. No cut-off for these calls is given here.

Consider `CC1(C)S[C@@H]2[C@H](NC(=O)[C@H](N)c3ccccc3)C(=O)N2[C@H]1C(=O)O` [AMPICILLIN], for which the log10cfu in data set [1] is listed as 3. For the same compound, the outcome in data set [2] and in data set [3] was inactive.

Usually LD50 stands for the dose expected to kill half of the subjects tested. Low readings indicate a more toxic substance, high ones a less toxic substance. Regarding `Cc1cn([C@H]2CNC[C@@H](COP(=O)(N(C)C)N3C[C@@H](COP(=O)(N(C)C)N4C[C@@H](COP(=O)(N(C)C)N5C[C@@H](COP(=O)(N(C)C)N6C[C@@H](COP(=O)(N(C)C)N7C[C@@H](COP(=O)(N(C)C)N8C[C@@H](COP(=O)(N(C)C)N9C[C@@H](COP(=O)(N(C)C)N%10C[C@@H](COP(=O)(N(C)C)N%11C[C@@H](COP(=O)(N(C)C)N%12C[C@@H](COP(=O)(N(C)C)N%13CCN(C(=O)CCNC(=O)CCCCCNC(=O)[C@H](CCCNC(=N)N)NC(=O)[C@H](Cc%14ccccc%14)NC(=O)[C@H](CCCNC(=N)N)NC(=O)[C@H](CCCNC(=N)N)NC(=O)NC(=O)[C@H](Cc%14ccccc%14)NC(=O)[C@H](CCCNC(=N)N)NC(=O)[C@H](CCCNC(=N)N)NC(=O)NC(=O)[C@H](Cc%14ccccc%14)NC(=O)[C@H](CCCNC(=N)N)NC(=O)[C@H](CCCNC(=N)N)NC(=O)NC(=O)[C@H](Cc%14ccccc%14)NC(=O)[C@@H](N)CCCNC(=N)N)CC%13)O[C@@H](n%13cc(C)c(=O)[nH]c%13=O)C%12)O[C@@H](n%12ccc(N)nc%12=O)C%11)O[C@@H](n%11cc(C)c(=O)[nH]c%11=O)C%10)O[C@@H](n%10ccc(N)nc%10=O)C9)O[C@@H](n9cnc%10c(N)ncnc%109)C8)O[C@@H](n8cnc9c(=O)[nH]c(N)nc98)C7)O[C@@H](n7cnc8c(N)ncnc87)C6)O[C@@H](n6cc(C)c(=O)[nH]c6=O)C5)O[C@@H](n5cnc6c(=O)[nH]c(N)nc65)C4)O[C@@H](n4cnc5c(=O)[nH]c(N)nc54)C3)O2)c(=O)[nH]c1=O` (stereo not given in full), in data set [4], the LD50 is 210 mg/kg. Besides, the Activity result in data set [5] is on record as “Toxic”.
